Source: ChEMBL document CHEMBL4819129, “Design, synthesis and lipid-lowering activities of penipyridone derivatives” (Bioorg Med Chem, 2021)
Activity calls are given as the source filed them. No cut-off for these calls is given here.

Tests used:
HepG2 [1] = assay: Hypolipidemic activity in human HepG2 cells assessed as inhibition of oleic acid-induced lipid accumulation at 10 uM; assay type: functional, cell-based
In short: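 Oleic acid-induced lipid accumulation in HepG2; cells given 100 μM oleic acid with or without compound at 10 μM in DMSO; DMSO-only and OA-only controls, Simvastatin 10 μM positive control. Lipid quantified by oil red O staining. Mean ± SD, n = 4–6, at least three independent experiments.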

HepG2 [2] = assay: Cytotoxicity against human HepG2 cells assessed as reduction in cell viability at 100 uM by MTT assay; assay type: cell-based; settings: hepg2, 100 µM
In short: (§1)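 MTT viability in HepG2 seeded at 1.2 × 10⁴ cells/well, grown 24 h, then given serial dilutions from DMSO stocks (0.22 μm-filtered) in DMEM + 10% FBS, DMSO as control; 48 h at 37 °C. MTT 5 mg/mL in PBS added for 4 h, formazan dissolved in 10% SDS/0.01 N HCl, A490 read; DMSO wells = 100% viable. Mean ± SD, n = 6.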

HepG2 [3] = assay: Cytotoxicity against human HepG2 cells assessed as reduction in cell viability at 400 uM incubated for 48 hrs by MTT assay; assay type: cell-based; settings: hepg2, 48 h; in short: as §1
HepG2 [4] = assay: Hypolipidemic activity in human HepG2 cells assessed as inhibition of oleic acid-induced triglyceride accumulation at 10 uM after 24 hrs; assay type: functional, cell-based
In short: (§2)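 HepG2 in 12-well plates at 2 × 10⁵ cells/well, 37 °C; after 24 h, co-treated 24 h with 100 μmol/L oleic acid plus compound (DMSO vehicle) or Simvastatin 10 μM. Cells rinsed twice in PBS, lysed on ice 20 min, and triglyceride and total cholesterol contents measured. OA-only cells served as reference. Mean ± SD, n = 4.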

HepG2 [5] = assay: Hypolipidemic activity against oleic acid-induced lipid accumulation in human HepG2 cell model assessed as decrease in triglycerides level at 10 uM measured after 24 hrs; assay type: functional; design: scale not given: the % may be the effect or the level left; in short: as §2
HepG2 [6] = assay: Hypolipidemic activity against oleic acid-induced lipid accumulation in human HepG2 cell model assessed as decrease in total cholestrol level at 10 uM measured after 24 hrs; assay type: functional; design: scale not given: the % may be the effect or the level left; in short: as §2
HepG2 [7] = assay: Hypolipidemic activity against oleic acid-induced lipid accumulation in human HepG2 cell model assessed as decrease in triglycerides level at 20 uM measured after 24 hrs; assay type: functional; design: scale not given: the % may be the effect or the level left; in short: as §2
HepG2 [8] = assay: Hypolipidemic activity against oleic acid-induced lipid accumulation in human HepG2 cell model assessed as decrease in total cholestrol level at 20 uM measured after 24 hrs; assay type: functional; design: scale not given: the % may be the effect or the level left; in short: as §2
HepG2 [9] = assay: Hypolipidemic activity against oleic acid-induced lipid accumulation in human HepG2 cell model assessed as decrease in total cholestrol level at 5 uM measured after 24 hrs; assay type: functional; design: scale not given: the % may be the effect or the level left; in short: as §2
HepG2 [10] = assay: Hypolipidemic activity in human HepG2 cells assessed as reduction in OA-induced lipid accumulation incubated for 1 hrs by Oil Red O staining based assay; assay type: functional, cell-based; settings: time 24.0 hrs, in the assay text read “24 hrs” for “1 hrs”
In short: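 Oil red O: HepG2 fixed in 10% neutral formalin 1 h at room temperature, PBS-washed, stained 1 h with 0.5% oil red O in 60% isopropanol, water-washed and imaged (40×). For quantification, stained lipid droplets (30 min) washed with 70% ethanol and absorbance read at 358 nm.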

| Compound | Activity (HepG2 [1]) | also measured |
| --- | --- | --- |
| COCCOc1cc([C@@H](OC(C)=O)c2ccccc2)ncc1C(N)=O | inactive |  |
| CC(=O)O[C@@H](c1ccccc1)c1cc(=O)c(C(=O)NC(=O)CC(C)C)cn1CCO | Active |  |
| CC(C)CC(=O)O[C@@H](c1ccccc1)c1cc(OCCO)c(C(N)=O)cn1 | inactive |  |
| CC(=O)O[C@@H](c1ccccc1)c1cc(=O)c(C(N)=O)cn1CCN(C)C | Active | Activity (HepG2 [2]): Non-Toxic |
| CC(=O)O[C@@H](c1ccccc1)c1cc(OCc2ccccc2)c(C(N)=O)cn1 | inactive |  |
| CC(=O)O[C@@H](c1ccccc1)c1cc(=O)c(C(N)=O)cn1CCN1CCCCC1 | Active |  |
| CC(=O)O[C@@H](c1ccccc1)c1cc(OCCO)c(C(=O)N(C)C)cn1 | inactive |  |
| CC(=O)O[C@@H](c1ccccc1)c1cc(OCCO)c(C(N)=O)cn1 | Active | Activity (HepG2 [3]): Non-Toxic; Activity (HepG2 [4]): Active |
| NC(=O)c1cn(CCO)c(-c2ccccc2)cc1=O | Active | Activity (HepG2 [2]): Non-Toxic |
| CC(=O)O[C@@H](c1ccccc1)c1cc(OCCN2CCCC2)c(C(N)=O)cn1 | Active |  |
| CCC(C)(C)C(=O)O[C@H]1C[C@@H](C)C=C2C=C[C@H](C)[C@H](CC[C@@H]3C[C@@H](O)CC(=O)O3)[C@H]21 [SIMVASTATIN] |  | Activity (HepG2 [5]): 29.1%; Activity (HepG2 [6]): 12.1% |
| CC(=O)O[C@@H](c1ccccc1)c1cc(OCCN2CCSCC2)c(C(N)=O)cn1 | Active | Activity (HepG2 [2]): Non-Toxic; Activity (HepG2 [3]): Non-Toxic; Activity (HepG2 [4]): Active; Activity (HepG2 [7]): 30.2%; Activity (HepG2 [8]): 14.8%; Activity (HepG2 [9]): 12.8%; Activity (HepG2 [10]): Dose-Dependent Effect |
| CC(C)CC(=O)O[C@@H](c1ccccc1)c1cc(=O)c(C(N)=O)cn1CCO | inactive |  |
| CC(=O)O[C@@H](c1ccccc1)c1cc(OCc2cc(C(F)(F)F)cc(C(F)(F)F)c2)c(C(N)=O)cn1 | inactive |  |
| CC(=O)O[C@H](c1ccccc1)c1cc(OCCO)c(C(N)=O)cn1 | inactive |  |
| CC(=O)O[C@@H](c1ccccc1)c1cc(=O)c(C(N)=O)cn1Cc1cc(C(F)(F)F)cc(C(F)(F)F)c1 | inactive |  |
| CC(=O)O[C@@H](c1ccccc1)c1cc(OCCN2CCOCC2)c(C(N)=O)cn1 | Active | Activity (HepG2 [2]): Non-Toxic |
| CCOC(=O)COc1cc([C@@H](OC(C)=O)c2ccccc2)ncc1C(N)=O | Active | Activity (HepG2 [2]): Non-Toxic; Activity (HepG2 [3]): Non-Toxic; Activity (HepG2 [4]): Active |
| CC(=O)O[C@@H](c1ccccc1)c1cc(OCCN(C)C)c(C(N)=O)cn1 | Active | Activity (HepG2 [2]): Non-Toxic |
| COCCn1cc(C(N)=O)c(=O)cc1[C@@H](OC(C)=O)c1ccccc1 | inactive |  |
| CC(=O)O[C@@H](c1ccccc1)c1cc(=O)c(C(N)=O)cn1Cc1ccccc1 | inactive |  |
| NC(=O)c1cnc(Cc2ccccc2)cc1OCCO | Active | Activity (HepG2 [2]): Non-Toxic |
| NC(=O)c1cnc([C@@H](O)c2ccccc2)cc1OCCO | inactive |  |
| CC(=O)O[C@@H](c1ccccc1)c1cc(=O)c(C(N)=O)cn1CCN1CCCC1 | Active |  |
| COc1ccc(Cn2cc(C(N)=O)c(=O)cc2[C@@H](OC(C)=O)c2ccccc2)cc1 | inactive |  |
